Test results: PubChem BioAssay AID651787 (The Scripps Research Institute Molecular Screening Center, 2012)
The whole screen tested about 2,400 compounds, of which about 1,200 (50%) were called active.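 How the source made its calls: active means activation above the run cutoff, the mean activation over all tested wells plus 3 SD (cut at about 12% in these data); inactive means the rest.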 The set was probably picked from earlier hits. The list is a sample of the results.

Assay: calcium rise in parental Ga16 cells – cell-based, fluorescence, CHO-Ga16 parental line, counter-screen for hTAAR1 agonist project (AID 651787)
Details: Fluo-8 calcium fluorescence, at 3 µM, active compounds read high, normalized to maximal ATP response, DMSO zero
Procedure, shortened: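 Assay system: Gα16-overexpressing parental CHO cells; read-out basis: percent activation from max/basal fluorescence ratio; schedule: 17-24 h seeding, dye 75 min 37 °C, 30 min RT; control set: DMSO (0%) and EC100 ATP (100%); signal: kinetic Fluo-8 calcium fluorescence, ex 470-495/em 515-575 nm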

Row | SMILES | activation
1 | c1ccc(CCNC2CCCCCC2)cc1 | 0.13% (inactive)
2 | CCCCC(=O)N/N=C/c1c(O)n(CC)c(=S)n(CC)c1=O | 90.1% (active)
3 | NCC(O)c1ccc(O)cc1 (centres undefined) | 1.74% (inactive)
4 | O=C1NC(=O)N(Cc2ccco2)C(=O)/C1=C\c1ccc(-c2ccc(F)cc2)o1 | 21.1% (active)
5 | Cc1cccc(N2C(=O)NC(=O)/C(=C\c3cnn(-c4ccccc4)c3)C2=O)c1 | 25.1% (active)
6 | COc1ccc(Br)cc1CNCCc1cccc(Cl)c1 | 17.7% (active)
7 | CCC(=NCCc1ccccc1)c1c(O)n(C2CCCCC2)c(=O)[nH]c1=O | 4.36% (inactive)
8 | CC(Cc1ccccc1)NC=O (centres undefined) | 6.88% (inactive)
9 | Clc1ccc2nc3c(c(-c4ccccc4)c2c1)CNCC3 | 3.65% (inactive)
